From ChEMBL document CHEMBL1157704, “Potent activity against K562 cells by polyamide-seco-CBI conjugates targeting histone H4 genes” (Bioorg Med Chem, 2010)
The source made the active and inactive calls. The rule behind the calls is not given here.

Assays:
K562 [1] = assay: Downregulation of histone H4C mRNA expression in human K562 cells at 250 nM after 48 hrs by real-time PCR analysis; format: functional
Summary of the method: (§1)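 Treated K562 cells were assayed by one-step real-time RT-PCR. Reverse transcription ran 50 °C for 10 min, then hot-start polymerase activation at 95 °C for 15 min. Cycling was 45 cycles of 95 °C 15 s, 55 °C 30 s and 72 °C 30 s. Levels were normalized to GAPDH mRNA; error shown as standard deviation.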

K562 [2] = assay: Cytotoxicity against human K562 cells by MTS assay; format: functional, cell-based
Summary of the method: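 Proliferation of K562 cells (ATCC, standard culture) was read as mitochondrial conversion of the MTS tetrazolium to formazan, using the CellTiter 96 Aqueous One reagent. EC50 was derived from these readings.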

K562 [3] = assay: Induction of apoptosis in human K562 cells assessed as late apoptotic cells at 250 nM after 48 hrs by annexin-V FITC and propidium iodide staining-based FACS analysis; format: functional
Summary of the method: (§2)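 Treated K562 cells […] stained with Annexin V-FITC/propidium iodide. Apoptosis was scored by two-dimensional flow cytometry at a core FACS facility.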

K562 [4] = assay: Induction of apoptosis in human K562 cells assessed as non-viable necrotic cells at 250 nM after 48 hrs by annexin-V FITC and propidium iodide staining-based FACS analysis; format: functional; summary of the method: as §2
K562 [5] = assay: Cell cycle arrest in human K562 cells assessed as increase in accumulation at G2/M phase at 250 nM after 48 hrs propidium iodide staining-based FACS analysis; format: functional
Summary of the method: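 K562 cells (ATCC, b3a2 Bcr-Abl) exposed to polyamide in culture medium and pelleted at 200g for 5 min. Pellets resuspended in PBS, fixed in prechilled 70% ethanol and stained with propidium iodide (50 µg/mL). DNA content read by flow cytometry as G0–G1, S and G2–M fractions; sub-2C DNA taken as fragmentation/apoptosis.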

K562 [6] = assay: Induction of apoptosis in human K562 cells assessed as viable cells at 250 nM after 48 hrs by annexin-V FITC and propidium iodide staining-based FACS analysis; format: functional; settings: K562, 48 h, read-out: Activity; summary of the method: as §2
K562 [7] = assay: Downregulation of histone H4E mRNA expression in human K562 cells at 250 nM after 48 hrs by real-time PCR analysis; format: functional, cell-based; summary of the method: as §1
K562 [8] = assay: Induction of apoptosis in human K562 cells assessed as early apoptotic cells at 250 nM after 48 hrs by annexin-V FITC and propidium iodide staining-based FACS analysis; format: functional; summary of the method: as §2
[9] = system: histone H4c gene fragment DNA (human); assay: Binding affinity to 5'-AGAAAA-3' sequence of 223 bp human histone H4c gene fragment DNA assessed as DNA alkylating activity at 50 to 100 nM after 15 hrs by PAGE

Row | Structure (SMILES) | Activity (K562 [1]) | EC50 (K562 [2]) | Activity (K562 [3]) | Activity (K562 [4]) | Activity (K562 [5]) | viability at 0.25 µM (K562 [6]) | Activity (K562 [7]) | Activity (K562 [8]) | Activity [9]
1 | CN(C)CCCNC(=O)CCNC(=O)c1cc(NC(=O)c2cc(NC(=O)c3cc(NC(=O)c4cc(NC(=O)[C@@H](CCNC(=O)CCCc5ccc(N(CCCl)CCCl)cc5)NC(=O)c5nc(NC(=O)CCNC(=O)c6nc(NC(=O)c7nccn7C)cn6C)cn5C)cn4C)cn3C)cn2C)cn1C | 52% | 300 nM | 10.6% | 1.1% | Active | 78.1% | Active | 10.3% | 
2 | CN(C)CCCNC(=O)CCNC(=O)c1cc(NC(=O)c2cc(NC(=O)c3cc(NC(=O)c4nc(NC(=O)[C@@H](CCNC(=O)CCCc5ccc(N(CCCl)CCCl)cc5)NC(=O)c5cc(NC(=O)c6cc(NC(=O)CCNC(=O)c7nccn7C)cn6C)cn5C)cn4C)cn3C)cn2C)cn1C | 81% | 81 nM | 9.12% | 3.69% | Active | 76.8% | Active | 10.4% | 
3 | CC(=O)Nc1cc(C(=O)Nc2cc(C(=O)NCCC(=O)N[C@@H](CCNC(=O)c3cc(NC(=O)c4nc(NC(=O)CCNC(=O)c5nc(NC(C)=O)cn5C)cn4C)cn3C)C(=O)Nc3cn(C)c(C(=O)Nc4cc(C(=O)Nc5ccc6[nH]c(C(=O)N7CC(CCl)c8c7cc(O)c7ccccc87)cc6c5)n(C)c4)n3)n(C)c2)n(C)c1 (some centres undefined) |  | 38 nM |  |  |  |  |  |  | Active
4 | CN(C)CCCNC(=O)CCNC(=O)c1cc(NC(=O)c2cc(NC(=O)c3cc(NC(=O)c4cc(NC(=O)[C@H](CCNC(=O)CCCc5ccc(N(CCCl)CCCl)cc5)NC(=O)c5nc(NC(=O)CCNC(=O)c6nc(NC(=O)c7nccn7C)cn6C)cn5C)cn4C)cn3C)cn2C)cn1C | inactive |  | 8.88% | 1.39% | Active | 83.4% | inactive | 6.37% | 
5 | CC(=O)Nc1cn(C)c(C(=O)Nc2cc(C(=O)Nc3cn(C)c(C(=O)Nc4cc(C(=O)NCCCC(=O)Nc5cn(C)c(C(=O)Nc6cc(C(=O)Nc7ccc8[nH]c(C(=O)N9CC(CCl)c%10c9cc(O)c9ccccc%109)cc8c7)n(C)c6)n5)n(C)c4)n3)n(C)c2)n1 (centres undefined) |  | 33 nM |  |  |  |  |  |  | Active
6 | CC(=O)Nc1cc(C(=O)Nc2cc(C(=O)NCCC(=O)N[C@@H](CCNC(=O)c3cc(NC(=O)c4nc(NC(=O)c5cc(NC(=O)c6nc(NC(C)=O)cn6C)cn5C)cn4C)cn3C)C(=O)Nc3cn(C)c(C(=O)Nc4cc(C(=O)Nc5ccc6[nH]c(C(=O)N7CC(CCl)c8c7cc(O)c7ccccc87)cc6c5)n(C)c4)n3)n(C)c2)n(C)c1 (some centres undefined) |  | 17 nM |  |  |  |  |  |  | Active
